Measured values taken from ChEMBL document CHEMBL4130608, “Isolation, Derivative Synthesis, and Structure-Activity Relationships of Antiparasitic Bromopyrrole Alkaloids from the Marine Sponge Tedania brasiliensis” (J Nat Prod, 2018).
In brackets after ≈: the same amount, converted by molar mass. Activity calls are given as the source filed them. The rule behind the calls is not given here.

Experiments:
Plasmodium falciparum [1] = test: Antiplasmodial activity against drug-sensitive blood stage Plasmodium falciparum 3D7 by SYBR green 1 staining based fluorescence assay; type: functional, organism-based
Summary of the method: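 Sorbitol-synchronized ring-stage 3D7 exposed to a range of concentrations (samples in 0.05% DMSO), in triplicate. Then lysed with Tris/EDTA/saponin/Triton buffer containing SYBR Green I (1:20000) for 30 min. IC50 from curve fitting against untreated growth.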

Leishmania amazonensis [2] = test: Antileishmanial activity against Leishmania amazonensis MHOM/BR/1973/M2269 promastigotes after 24 hrs by MTT assay; type: functional, organism-based; conditions: MHOM/BR/1973/M2269, 24 h
Summary of the method: (§1)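 Promastigotes (L. amazonensis, L. infantum; 26 °C, M199 with 20% heat-inactivated FBS, hemin, adenine, L-glutamine, plus 5% human urine for L. infantum) or T. cruzi Y epimastigotes (LIT with hemin, 10% FCS, 28 °C). Exposed to a series of concentrations for 24 h. Viability read by MTT. EC50 from sigmoidal fit of concentration–response. Triplicates, repeated two or three times.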

[3] = Selectivity index, ratio of MDL50 for human HepG2 cells to IC50 for drug-sensitive blood stage Plasmodium falciparum 3D7; type: toxicity; conditions: HepG2 cells versus blood stage Plasmodium falciparum 3D7, read-out: Selectivity Index
Trypanosoma cruzi = test: Antitrypanosomal activity against Trypanosoma cruzi Y epimastigotes after 24 hrs by MTT assay; type: functional, organism-based; summary of the method: as §1
Leishmania infantum = test: Antileishmanial activity against Leishmania infantum MHOM/BR/1972/LD promastigotes after 24 hrs by MTT assay; type: functional, organism-based; summary of the method: as §1
[4] = Cytotoxicity against human HepG2 cells after 24 hrs by MTT assay; type: cell-based; conditions: read-out: MDL50
Summary of the method: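 HepG2 cells grown in RPMI-1640 with 10% FBS, seeded at 5 × 10^3 cells/well and allowed to adhere for 18 h. Exposed to 1,000–1 μg/mL for 24 h at 37 °C, 5% CO2. MTT (5 mg/mL stock) added for 3 h, formazan dissolved in DMSO, absorbance read at 570 and 630 nm. Viability expressed as % of untreated control after background subtraction.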

Leishmania amazonensis [5] = test: Antileishmanial activity against Leishmania amazonensis amastigotes infected in BALB/c mouse BMDM assessed as reduction in intracellular amastigotes at 50 uM after 24 hrs by microscopic analysis relative to control; type: functional; set-up: scale not given: the % may be the effect or the level left
Summary of the method: (§2)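 BALB/c bone marrow macrophages infected with stationary-phase L. amazonensis promastigotes (MOI 10) for 1 h, then washed and held 24 h at 33 °C, 5% CO2. Treated with 6.125, 25, 50 or 100 μM for 24 h at 33 °C. Cells MeOH-fixed and stained. Amastigotes counted in 300 cells per coverslip on triplicate coverslips. Expressed as % reduction versus untreated infected cells. Two independent experiments.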

BMDM = test: Cytotoxicity against BALB/c mouse BMDM after 24 hrs by MTT assay; type: cell-based
Summary of the method: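 Differentiated BALB/c female mouse bone marrow macrophages incubated at 37 °C with increasing concentrations for 24 h. Viability read by MTT and CC50 calculated.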

Leishmania amazonensis [6] = test: Antileishmanial activity against Leishmania amazonensis amastigotes infected in BALB/c mouse BMDM assessed as reduction in intracellular amastigotes at 100 uM after 24 hrs by microscopic analysis relative to control; type: functional; set-up: scale not given: the % may be the effect or the level left; summary of the method: as §2
Leishmania amazonensis [7] = test: Antileishmanial activity against Leishmania amazonensis amastigotes infected in BALB/c mouse BMDM assessed as reduction in intracellular amastigotes at 25 uM after 24 hrs by microscopic analysis relative to control; type: functional; set-up: scale not given: the % may be the effect or the level left; summary of the method: as §2
Leishmania amazonensis [8] = test: Antileishmanial activity against Leishmania amazonensis amastigotes infected in BALB/c mouse BMDM assessed as reduction in intracellular amastigotes at 6.125 uM after 24 hrs by microscopic analysis relative to control; type: functional; set-up: scale not given: the % may be the effect or the level left; summary of the method: as §2
Leishmania amazonensis [9] = test: Antileishmanial activity against Leishmania amazonensis amastigotes infected in BALB/c mouse BMDM assessed as reduction in intracellular amastigotes after 24 hrs by microscopic analysis; type: functional, organism-based; summary of the method: as §2
Plasmodium falciparum [10] = test: Antiplasmodial activity against chloroquine/cycloguanil/pyrimethamine-resistant blood stage Plasmodium falciparum K1 assessed as morphological changes at 10 times IC50 after 8 to 16 hrs by microscopic analysis; type: functional, organism-based
Summary of the method: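 Highly synchronized blood-stage parasites were kept under continuous treatment, with a DMSO-treated control. Morphology was examined by microscopy at 0, 8, 16 and 32 h post-synchronization. Images are representative of three independent experiments.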

Plasmodium falciparum [11] = test: Synergistic antiplasmodial activity against drug-sensitive blood stage Plasmodium falciparum 3D7 in presence of artesunate; type: functional
Summary of the method: (§3)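 Each drug's stock was made in complete medium so that the final concentration approximates its IC50 after 3–4 twofold dilutions. Stocks were mixed v/v at ratios ranging from 0:5 to 5:0 and serially diluted two-fold to seven concentrations. FIC50 was computed for each drug and summed as ΣFIC50.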

HepG2 = test: Cytotoxicity against human HepG2 cells assessed as morphological changes at 10 uM by microscopic method; type: cell-based; conditions: hepg2, 10 µM
Summary of the method: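 HepG2 cells treated at 10 μM for 24 h. Microscopic morphology compared with untreated cells.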

Plasmodium falciparum [12] = test: Synergistic antiplasmodial activity against chloroquine/cycloguanil/pyrimethamine-resistant blood stage Plasmodium falciparum K1 in presence of artesunate; type: functional; summary of the method: as §3
Plasmodium falciparum [13] = test: Antiplasmodial activity against chloroquine/cycloguanil/pyrimethamine-resistant blood stage Plasmodium falciparum K1 by SYBR green 1 staining based fluorescence assay; type: functional, organism-based
Summary of the method: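 Freshly sorbitol-synchronized ring stages were exposed in triplicate to a concentration series, solubilized in 0.05% DMSO (v/v), alongside sample-free cultures. Cells were lysed for 30 min in 20 mM Tris pH 7.5, 5 mM EDTA, 0.008% saponin and 0.08% Triton X-100 with SYBR green I (1:20000). IC50 was obtained by curve fitting against untreated growth.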

Plasmodium falciparum [14] = test: Antiplasmodial activity against drug-sensitive blood stage Plasmodium falciparum 3D7 ring forms assessed as morphological changes at 10 times IC50 after 8 to 16 hrs by microscopic analysis; type: functional, organism-based
Summary of the method: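 Morphology examined by microscopy at 0, 8, 16 and 32 h post-synchronization. Three independent experiments.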

Leishmania donovani = test: Antileishmanial activity against Leishmania donovani MHOM/ET/67/L82 amastigote forms after 72 hrs by alamar blue staining based fluorescence assay; type: functional, organism-based; conditions: MHOM/ET/67/L82, 72 h
[15] = tested on: Trypanosoma brucei rhodesiense; test: Antitrypanosomal activity against Trypanosoma brucei rhodesiense STIB 900 bloodstream forms after 72 hrs by alamar blue staining based fluorescence assay; type: functional, organism-based; conditions: STIB 900, 72 h
Plasmodium falciparum [16] = test: Antiplasmodial activity against chloroquine/pyrimethamine-resistant Plasmodium falciparum K1 assessed as reduction in [3H]hypoxanthine incorporation pretreated for 48 hrs followed by [3H]hypoxanthine addition measured after 24 hrs by liquid scintillation counting method; type: functional, organism-based

Row | Compound | IC50 (Plasmodium falciparum [1]) [µM] | EC50 (Leishmania amazonensis [2]) [µM] | selectivity ratio [3] | EC50 (Trypanosoma cruzi) [µM] | EC50 (Leishmania infantum) [µM] | CC50 at 24 h [4] [µM] | further results
1 | O=C(NCCCCNCCCNC(=O)c1cc(Br)c[nH]1)c1cc(Br)c[nH]1 | 7 | > 100 | ≥ 54 | > 100 | > 100 | ≥ 400 | –
2 | O=C(NCCCCNCCCNC(=O)c1cc(Br)c(Br)o1)c1cc(Br)c(Br)o1 | 3 | 18 | ≥ 125 | > 100 | 23 | ≥ 400 | Activity (Leishmania amazonensis [5]): 60%; CC50 (BMDM): 82 µM; Activity (Leishmania amazonensis [6]): 77.4%; Activity (Leishmania amazonensis [7]): 35%; Activity (Leishmania amazonensis [8]): 55.6%; Activity (Leishmania amazonensis [9]): Dose-dependent effect
3 | O=C(NCCCCCNC(=O)c1ccc[nH]1)c1ccc[nH]1 | > 10 | > 100 | – | > 50 | > 100 | – | –
4 | CN(CCCCNC(=O)c1cc(Br)c(Br)[nH]1)CCCNC(=O)c1cc(Br)c(Br)[nH]1 | 4 | > 100 | 35 | > 100 | > 100 | 160 | –
5 | O=C(NCCCCNCCCNC(=O)c1nc2ccccc2[nH]1)c1nc2ccccc2[nH]1 | > 10 | > 100 | – | > 100 | > 100 | – | –
6 | O=C(NCCCCNCCCNC(=O)c1cc(Br)c(Br)[nH]1)c1cc(Br)c(Br)[nH]1 | 1 | > 100 | 15 | > 100 | > 100 | 16 | Activity (Plasmodium falciparum [10]): Active; fractional inhibitory concentration index (FICI) (Plasmodium falciparum [11]): 1; Activity (HepG2): Non-Toxic; fractional inhibitory concentration index (FICI) (Plasmodium falciparum [12]): 1; IC50 (Plasmodium falciparum [13]): 1.1 µM; Activity (Plasmodium falciparum [14]): Active
7 | Cc1cccc(C(=O)NCCCCNCCCNC(=O)c2cccc(C)n2)n1 | > 10 | > 100 | – | > 100 | > 100 | – | –
8 | O=C(O)CC1CNC(=O)c2cc(Br)c(Br)n21 (stereo not drawn) | – | – | – | – | – | – | IC50 (Leishmania donovani): 3.85 µg/mL (≈ 10.9 µM); IC50 [15]: 1.53 µg/mL (≈ 4.35 µM)
9 | O=C(NCCCCCCCCNC(=O)c1cc(Br)c(Br)[nH]1)c1cc(Br)c(Br)[nH]1 | > 10 | > 100 | – | > 100 | > 100 | – | –
10 | O=C(NCCCCCNC(=O)c1cc(Br)c(Br)[nH]1)c1cc(Br)c(Br)[nH]1 | > 10 | 19 | – | 7 | 24 | – | CC50 (BMDM): 52 µM
11 | NC1NC(=O)/C(=C2/CCNC(=O)c3[nH]cc(Br)c32)N1 (stereo not drawn) [SPONGIACIDIN B] | – | – | – | – | – | – | IC50 (Plasmodium falciparum [16]): 1.09 µg/mL (≈ 3.34 µM)
12 | O=C(NCCCCNCCCNC(=O)c1cccc(Cl)n1)c1cccc(Cl)n1 | > 10 | > 100 | – | > 100 | > 100 | – | –
13 | Cc1ccc(C(=O)NCCCCNCCCNC(=O)c2ccc(C)o2)o1 | > 10 | > 100 | – | > 100 | > 100 | – | –
